Source: article PMC6910256 (Journal of photochemistry and photobiology. A, Chemistry, 2019)
Read-outs that look alike come from different tables or passages of the source.

Legend:
[1] = target: T1, DUSP5 PD (Homo sapiens, UniProt Q16690); test: Spectral analysis of other xanthene dyes binding to DUSP5 PD protein; conditions: 4 μM compound, 4 μM protein
T1 sequence (Q16690 178-319 limits assumed): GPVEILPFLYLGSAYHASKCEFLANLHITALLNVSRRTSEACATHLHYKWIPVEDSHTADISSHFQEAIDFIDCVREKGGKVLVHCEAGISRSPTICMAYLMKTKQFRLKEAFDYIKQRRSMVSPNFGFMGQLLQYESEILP
How it was run: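 Each test compound at 4 μM in assay buffer, without or with 1 mM DTT, in 2 mL quartz cuvettes. Absorbance was scanned at 1 nm intervals from 400 to 600 nm. DUSP5 PD was then added to a final 4 μM and the sample rescanned. Blanks were buffer with or without DTT, plus buffer with 4 μM protein. Spectra without protein were subtracted from spectra with protein to give difference spectra.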

[2] = target: T1, DUSP5 PD; test: Reaction progress curve analysis of irreversible DUSP5 PD inactivation; type: biochemical; conditions: for fold less effective than merbromin (time-dependent inhibition): absence of DTT
[3] = target: T1, DUSP5 PD; test: DUSP5 phosphatase domain pNPP assay, IC50 from initial velocities; type: biochemical
How it was run: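 Recombinant DUSP5 phosphatase domain in 100 mM Tris, 100 mM NaCl, 5 mM MgCl2, pH 7.5, without or with 1 mM DTT, using 5 mM pNPP (near Km). Compound was serially diluted and enzyme added from a 25 μM stock. After 0, 30 or 60 min dark incubation, A405 was read every 30 s for 10 min at 25°C. Blank-subtracted slopes were normalised to vehicle controls and fitted to equation 2. Three or four trials of triplicate wells.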

[4] = target: T2, GST-DUSP5 (full length DUSP5, pERK substrate) (Homo sapiens, UniProt Q16690); test: In vitro ERK dephosphorylation Western blot assay; type: biochemical
T2 sequence (Q16690 1-384): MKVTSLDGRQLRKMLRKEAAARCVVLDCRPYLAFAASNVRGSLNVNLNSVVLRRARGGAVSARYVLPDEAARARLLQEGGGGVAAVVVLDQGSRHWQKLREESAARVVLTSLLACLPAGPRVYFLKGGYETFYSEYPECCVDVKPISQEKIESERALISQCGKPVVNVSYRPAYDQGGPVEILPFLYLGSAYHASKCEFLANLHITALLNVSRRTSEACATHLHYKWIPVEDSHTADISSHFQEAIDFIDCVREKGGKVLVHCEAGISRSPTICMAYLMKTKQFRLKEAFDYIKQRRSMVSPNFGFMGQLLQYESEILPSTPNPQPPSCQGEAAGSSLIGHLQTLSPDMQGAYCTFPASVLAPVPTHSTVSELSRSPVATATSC

[5] = Nephelometry; type: physicochemical; conditions: assay buffer pH 7.5 without vs with 1 mM DTT
How it was run: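 Aggregation was tested in 96-well plates using substrate-free assay buffer at pH 7.5, without or with 1 mM DTT. Serially diluted compound was added to give final concentrations of 1–100 μM or 1–300 μM, depending on compound.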

[6] = tested on: ulcerative hemangioma; conditions: topical use in the clinic; cited from earlier work
[7] = cited from earlier work
[8] = target: T1, DUSP5 PD; test: Steady-state competitive inhibition kinetics; type: biochemical; conditions: vs pNPP
How it was run: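 Initial DUSP5 PD velocities were measured across 3–81 mM pNPP and 0–30 μM test compound, in assay buffer with 1 mM DTT. The data were fitted globally to a steady-state competitive inhibition model (equation 5), giving Vmax, Km and Ki ± SE.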

[9] = target: T3, GST-DUSP5 (Homo sapiens, UniProt Q16690); test: Prestwick drug library pNPP enzyme assay screen; type: biochemical; conditions: 50 μM drug, 5 mM pNPP
T3 sequence (Q16690 178-319 limits assumed): T1 sequence (Q16690 178-319 limits assumed)

[10] = target: T1, DUSP5 PD; test: LED illumination kinetic studies; type: biochemical; conditions: 555 nm LED, 30 min, 825 lux
How it was run: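 Samples of 4 mL containing 1 μM DUSP5 PD and 0, 1, 2 or 3.5 μM test compound were prepared at 20°C under <1 lux. They were then treated for 30 min, illuminated or light-shielded. Aliquots of 190 μL were started with pNPP (final 0, 3, 9, 27 mM), four replicates each, plated under <1 lux. A405 was read every 30 s for 10 min at 25°C. Initial velocities were globally fitted to the noncompetitive models (equations 6, 7).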

[11] = target: T1, DUSP5 PD; test: Incandescent bulb kinetic studies, noncompetitive inhibition models; type: biochemical
How it was run: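 DUSP5 PD (final 1 μM) in 100 mM Tris pH 7.5, 100 mM NaCl, 5 mM MgCl2, 1 mM DTT, precooled to 4°C. Incubated in glass tubes with test compound (1 mM aqueous stock, light-protected), either light-limited or under incandescent illumination. Substrate was 3, 9 or 27 mM pNPP, with pNPP-only background subtraction. Initial velocities came from linear fits of p-nitrophenolate (ε 18,000). Fits were global noncompetitive models: a single Ki (equation 6), or slope Kis and intercept Kii (equation 7).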

[12] = target: T1, DUSP5 PD; test: Headspace gas sparging kinetic studies; type: biochemical; conditions: 1 μM rose bengal, illuminated 15 min
How it was run: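 Borosilicate tubes held 4 mL assay buffer with 1 μM DUSP5 PD, without or with 1 μM test compound. They were prepared shielded from light, stoppered and kept on ice. Ultrapure air, nitrogen or oxygen was passed through the headspace at 2.5 L/min by needle. Controls: enzyme without compound under room air. After illumination, pNPP hydrolysis was read at 405 nm every 30 s for 10 min at 25°C in 96-well plates, background-subtracted and converted to p-nitrophenolate.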

[13] = target: T1, DUSP5 PD; test: Binding of rose bengal to DUSP5 PD by UV-Vis spectral titration; conditions: read-out: Kd for binding to DUSP5; as printed in abstract/highlights
How it was run: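 Final protein was 0, 1.0, 2.0 and 3.0 μM with 1.08 μM compound, or 0–2.5 μM in 0.5 μM steps with 3.25 or 6.5 μM compound. Absorbance differences were fitted hyperbolically (equation 8) against total protein to obtain Absmax. Fractional absorbance was plotted versus total protein.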

[14] = with 1 mM DTT, summary of data sets (Table 2)
[15] = without DTT, summary of data sets (Table 2)
[16] = IC50 against DUSP5 PD activity, with 1 mM DTT, 30 min incubation, mean ± SD
[17] = IC50 against DUSP5 PD activity, with 1 mM DTT, 60 min incubation, mean ± SD
[18] = IC50 against DUSP5 PD activity, without DTT, 30 min incubation, mean ± SD
[19] = IC50 against DUSP5 PD activity, without DTT, 60 min incubation, mean ± SD
[20] = without DTT, fit shown in Fig. 5c/6c
[21] = without DTT, fit of kobs replot to equation 4 (Fig. 5c/6c)

Row | Molecule | spectral shift upon addition of DUSP5 PD protein ([1]; with 1 mM DTT) | spectral shift upon addition of DUSP5 PD protein ([1]; without DTT) | Inhibitor mechanism (irreversible inactivation) ([2]; with 1 mM DTT) | kinact/KI [2, 14] [M⁻¹ s⁻¹] | Inhibitor mechanism (irreversible inactivation) ([2]; without DTT) | kinact/KI [2, 15] [M⁻¹ s⁻¹] | inhibitory activity with DUSP5 in library screen [9] | further results
1 | O=C1OC2(c3cc(Br)c(O)cc3Oc3cc(O)c(Br)cc32)c2ccccc21 [2’,7’-dibromofluorescein] | shifted slightly | shifted slightly | single-step | 0.84 ± 0.07 | single-step | 2.40 ± 0.48 |  | 
2 | O=C1OC2(c3cc(Cl)c(O)cc3Oc3cc(O)c(Cl)cc32)c2ccccc21 [2’,7’-dichlorofluorescein] | no spectral differences | no spectral differences | single-step | 0.14 ± 0.02 | single-step | 0.41 ± 0.06 |  | 
3 | O=C1OC2(c3ccccc31)c1cc(Br)c(O)c(Br)c1Oc1c2cc(Br)c(O)c1Br [Eosin Y, 2’,4’,5’,7’-tetrabromofluorescein] | not diminished | spectrally shifted | single-step | 0.9 ± 0.13 | two-step | 6.06 ± 2.43 |  | IC50 [3, 16]: > 100 µM; IC50 [3, 17]: > 100 µM; IC50 [3, 18]: 63.3 ± 6.9 µM; IC50 [3, 19]: 37.6 ± 4.5 µM; IC50 [4]: 12.7 ± 3 µM; Ki [2]: 43 µM; kinact [2]: 0.0002 s⁻¹; fold less effective than merbromin (time-dependent inhibition) [2]: roughly 10 fold; kinact/KI [2, 20]: 6.6 M⁻¹ s⁻¹; effect of DTT addition on compound aggregation [5]: little effect; efficacy in ulcerative hemangioma patients [6]: showed efficacy; LD50 [7]: > 10 mmol/kg
4 | O=C1OC2(c3ccccc31)c1cc(I)c(O)c(I)c1Oc1c2cc(I)c(O)c1I [Erythrosin B, 2’,4’,5’,7’-tetraiodofluorescein] | not diminished | spectrally shifted | single-step | 4.13 ± 0.13 | single-step | 4.65 ± 0.71 |  | fold less effective than merbromin (time-dependent inhibition) [2]: roughly 10 fold; steady-state inhibition mechanism [8]: competitive inhibitor
5 | CN1CCC2(C)c3cc(O)ccc3N(C)C12.O=C(O)/C=C/C(=O)O (centres unmarked) [Eseroline fumarate salt] |  |  |  |  |  |  | showed inhibitory activity | 
6 | O=C1OC2(c3ccc(O)cc3Oc3cc(O)ccc32)c2ccccc21 [Fluorescein] | no spectral differences | no spectral differences |  |  |  |  |  | IC50 [3]: > 300 µM; IC50 [3, 16]: > 300 µM; IC50 [3, 17]: > 300 µM; IC50 [3, 18]: > 300 µM; IC50 [3, 19]: > 300 µM; inhibition of DUSP5 PD activity ([3]; concentrations up to 300 μM): did not inhibit
7 | N[C@@H](Cc1ccc(O)c(O)c1)C(=O)O [Levodopa] |  |  |  |  |  |  | showed inhibitory activity | 
8 | CN(C)[C@@H]1C(O)=C(C(=O)NCNCCCC[C@H](N)C(=O)O)C(=O)[C@@]2(O)C(O)=C3C(=O)c4c(O)cccc4[C@@](C)(O)[C@H]3C[C@@H]12 [Lymecycline] |  |  |  |  |  |  | showed inhibitory activity | 
9 | O=C([O-])c1ccccc1-c1c2cc(Br)c(=O)cc-2oc2[c]([Hg+])c([O-])c(Br)cc12.[Na+].[Na+].[OH-] [Merbromin, 2’,7’-dibromo-5’-[hydroxy-mercurio]-fluorescein] | blunted | largest spectral shift | single-step | 6.22 ± 0.74 | two-step | 47.08 ± 4.66 | showed inhibitory activity | rank in secondary assay of pERK dephosphorylation among 8 screen hits ([4]; non-cell based western blot): most potent inhibitor; kinact/KI (slope of linear fit) ([2]; with 1 mM DTT, fit shown in Fig. 5c/6c): 6.0 M⁻¹ s⁻¹; kinact/KI (slope from the data fit) ([2]; with DTT, Fig. 5c): 6.0 M⁻¹; fold decrease of kinact/KI in the presence of DTT ([2]; with vs without DTT): 7.6 fold; Ki [2, 21]: 33 µM; kinact [2, 21]: 0.0014 s⁻¹; kinact/KI [2, 20]: 42.4 M⁻¹ s⁻¹; kinact/KI ([2]; without DTT, summary of data sets (Table 2), listed as merbromin): 47 M⁻¹ s⁻¹; effect of DTT addition on compound aggregation [5]: little effect
10 | COc1cc(NC(C)CCCN)c2ncccc2c1 (centres unmarked) [Primaquine diphosphate] |  |  |  |  |  |  | showed inhibitory activity | 
11 | CC[N+](C)(CC)CCC[n+]1c(-c2ccccc2)c2cc(N)ccc2c2ccc(N)cc21.[I-].[I-] [Propidium iodide] |  |  |  |  |  |  | showed inhibitory activity | 
12 | O=C(O)c1c(Cl)c(Cl)c(Cl)c(Cl)c1-c1c2cc(I)c(=O)c(I)c-2oc2c(I)c(O)c(I)cc12 [Rose Bengal, 4,5,6,7-tetrachloro-2’,4’,5’,7’-tetraiodofluorescein] |  |  |  |  |  |  |  | Ki of LED-illuminated samples relative to samples incubated in the dark [10]: about half; Kii, intercept inhibition constant (two Ki noncompetitive model, equation 7) ([11]; 15 min dark incubation): 2.25 ± 0.10 µM; Kii, intercept inhibition constant (two Ki noncompetitive model, equation 7) ([11]; 15 min light exposure): 0.55 ± 0.02 µM; steady-state inhibition mechanism ([11]; vs pNPP): noncompetitive inhibitor; DUSP5 PD enzyme activity, oxygen-gassed vs other conditions [12]: significantly lower activities; DUSP5 PD enzyme velocity, nitrogen-gassed vs compressed air or oxygen [12]: significantly higher velocities; Kd [13]: 0.69 µM
13 | O.O=C1C(O)=C(O)C(=O)C(O)=C1O [Tetrahydroxy 1,4-quinone monohydrate] |  |  |  |  |  |  | showed inhibitory activity | 
14 | Anthracin |  |  |  |  |  |  | showed inhibitory activity | 
15 | Cyanocobalamin |  |  |  |  |  |  | showed inhibitory activity | 
